# Screening results as filed in PubChem.
# FXIIa inh = inhibitors of human coagulation factor XIIa; P00748; purified human FXIIa, AMC substrate fluorescence, 2 h; inhibition, % at 10 µM; 33,000 compounds, 0.2% hits; AID 701; in the data active means inhibition above about 30%;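 further: 0% = enzyme with vehicle only and 100% = no enzyme blank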
# FXIa inh = blocks human coagulation factor XIa activity; P03951; purified human FXIa, fluorogenic AMC substrate cleavage; inhibition, % at 10 µM; 33,000 compounds, 0.3% hits;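 active means inhibition above 40% in the primary screen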;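 further: 0% = enzyme without compound and 100% = blank wells lacking enzyme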
# Target sequence (P03951 19-387 limits assumed): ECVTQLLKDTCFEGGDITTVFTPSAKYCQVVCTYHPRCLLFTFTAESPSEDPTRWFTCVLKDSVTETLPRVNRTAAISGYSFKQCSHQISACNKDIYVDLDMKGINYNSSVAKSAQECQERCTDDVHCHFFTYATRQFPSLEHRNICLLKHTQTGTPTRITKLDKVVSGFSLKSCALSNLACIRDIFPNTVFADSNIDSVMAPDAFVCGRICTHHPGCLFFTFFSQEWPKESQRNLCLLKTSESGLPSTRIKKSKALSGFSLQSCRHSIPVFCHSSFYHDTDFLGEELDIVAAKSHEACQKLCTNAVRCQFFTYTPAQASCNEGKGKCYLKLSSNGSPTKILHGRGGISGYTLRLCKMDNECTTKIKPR
# Target sequence (P03951 388-625 limits assumed): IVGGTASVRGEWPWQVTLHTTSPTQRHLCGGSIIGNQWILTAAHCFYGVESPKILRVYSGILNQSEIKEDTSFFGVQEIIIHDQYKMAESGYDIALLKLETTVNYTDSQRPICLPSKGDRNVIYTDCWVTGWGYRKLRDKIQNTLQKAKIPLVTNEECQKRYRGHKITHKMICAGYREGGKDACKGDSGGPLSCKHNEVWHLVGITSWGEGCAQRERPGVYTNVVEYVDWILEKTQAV
# Yeast growth tox = Compounds toxic to wild-type S. cerevisiae growth | growth inhibition, % at 25 µM (by protocol) | A595 turbidity, 16 h | 30,000 compounds, 0.3% hits;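 active means mutant and wild-type yeast strains alike exhibit over 30% growth inhibition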;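 further: 0% = untreated cell controls and 100% = YPD media blanks without cells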
#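 System – wild-type and eIF2Bepsilon-R284H mutant S. cerevisiae, screened separately · Measured by – absorbance at 595 nm (turbidity) · Timing – 16 h compound exposure during growth at 30 °C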
# Starred values were filed as active, the others as inactive; · = no result shown. Compounds with a hit are over-represented: about 0.37% of the library has one in this group of screens.
SMILES,FXIIa inh,FXIa inh,Yeast growth tox
COCC(=O)NC1CCN(C(=O)Nc2ccc(Br)cc2)CC1,·,·,14.2
CCCCS(=O)(=O)NC1=NCN(C2CCN(Cc3ccccc3)CC2)CN1,6.5,2.1,·
Cc1ccc(C2=N/C(=C\c3cccs3)C(=O)N2Nc2ccccc2)cc1,13.7,-5.8,0.4
Cc1cnc(C(=O)OCC(=O)NCc2ccccc2)cn1,3.5,41.2*,·
CCCN(CC1CC1)C(=O)CSc1nnc(-c2cc(-c3cccs3)nc3ccccc23)o1,-20.6,23.9,-6.9
O=c1c(-c2cc3ccccc3o2)[n+]([O-])c2ccccc2n1OCc1ccccn1,-10.8,40.2*,-1.4
CCOC(=O)Cn1c(=O)c2c(nc(Br)n2Cc2ccccc2Cl)n(C)c1=O,3.3,-5.1,·
COc1ccc(C(=O)n2nc(-c3ccccc3)nc2N)cc1OC,62.4*,1.4,-10.7
COC(=O)c1c(C(=O)OC)c2ccncn2c1Cl,-0.2,0.9,·
CCOc1ccc(S(=O)(=O)N2CCN(c3ccc(OC)cc3)CC2)c2cccnc12,·,·,20.5
COc1cc(/C=C/C(=O)c2c(O)cc(C)oc2=O)cc(OC)c1O,-10.5,22.5,11.9
O=c1c(-c2ccco2)[n+]([O-])c2ccccc2n1OCc1ccccc1,11.8,-6.7,·
O=C(O)c1cccc(NS(=O)(=O)c2cccc3nsnc23)c1,10.9,-1.9,17.2
CCc1nnc(N2C(=O)c3cccc4cccc(c34)C2=O)s1,6.7,1.6,13.8
CS(=O)(=O)N1CCC(C(=O)c2cccc(Cl)c2)CC1,-14.3,1.4,-2.7
CC(C)(Oc1ccc(Cl)cc1)C(=O)Nc1ccncc1,3.6,-13.2,75.7*
COc1ccc(CCNC(=O)COC(=O)c2cnc(C)cn2)cc1,4.7,-0.9,·
Cc1ccc(C(=O)NC(Cc2c[nH]c3ccccc23)C(=O)O)cc1 (stereo not given),10.0,6.6,30.0
Cc1cccc(C)c1NC(=O)NC1(C(=O)NCCCN2CCOCC2)CCCCC1,·,·,4.3
C=CCn1c(=O)c2c(nc(Br)n2Cc2ccccc2Cl)n(C)c1=O,2.8,45.8*,·
O=C1c2cccc3cccc(c23)C(=O)N1c1ccncc1,5.5,0.6,44.3*
CCOC(=O)N1CCN(c2nc(N(c3ccccc3)c3ccccc3)nc(-n3ccnc3)n2)CC1,·,·,47.9*
CCS(=O)(=O)N1CCC(C(=O)NCc2ccc(F)cc2Cl)CC1,·,·,0.6
O=C1Nc2ccccc2/C1=N\c1sc2c(c1C(=O)Nc1ccccc1)CCCC2,·,·,5.9
COc1ccccc1-c1nnc(Sc2nc([N+](=O)[O-])nn2C)o1,8.2,-5.4,-3.5
SMILES,FXIIa inh,FXIa inh,Yeast growth tox
O=S(=O)(O/N=C1\CCCc2ccccc21)c1ccccc1,-5.5,-1.8,·
O=C(Nc1ccc(F)cc1F)c1ccco1,-11.4,-0.9,7.3
Cc1cc(C)c(S(=O)(=O)N2CCC(C(=O)NCc3ccc(Cl)cc3Cl)CC2)c(C)c1,-14.9,26.0,82.3*
CC1=C(C(=O)Nc2ccccc2)C(c2sccc2C)n2nnnc2N1 (stereo not given),-11.6,-1.0,·
CCN1CCN(C(=O)Nc2ccccc2OC)CC1,·,·,-12.0
CC1=CC(=O)C=C(C)C1=NOS(=O)(=O)c1ccccc1,7.7,-6.5,76.9*
COc1cc2[nH]c(=S)n(N(C(C)=O)C(C)=O)c(=O)c2cc1OC,8.7,-4.8,26.6
COc1ccc(CC(=O)NCc2ccc3c(c2)OCO3)cc1,6.7,53.0*,·
Cc1nc(N)c(C#N)c(-c2ccccc2)c1C,·,·,17.3
CCC(=O)OCCNc1cc(Sc2nc3ccccc3s2)c2nonc2c1[N+](=O)[O-],-0.7,-5.8,52.4*
COc1ccccc1CC(=O)NCc1ccc2c(c1)OCO2,·,·,22.1
CC1=C(C#N)c2nc(N)c(C#N)c(C)c2/C1=C\c1ccccc1,-1.0,-0.1,53.2*
O=C(CSc1nc2ccccc2[nH]1)NCCN1CCCCC1,·,·,6.8
COC(=O)C(Cc1c[nH]c2ccccc12)NC(C)=O (stereo not given),-17.0,102.7*,-0.9
Cc1onc(-c2ccccc2Cl)c1C(=O)Nc1ccc(-c2nnc3n2CCCCC3)cc1,·,·,15.0
COc1cc(C(N)=O)ccc1OCc1ccccc1,4.0,2.4,·
CCOc1ccc(S(=O)(=O)NCc2ccc(OC)cc2)c2cccnc12,9.1,62.0*,15.8
COc1cccc(/C=C/C(=O)c2c(O)cc(C)oc2=O)c1O,4.4,1.6,33.9*
CC(C)OC(=O)CSc1nc2ccccc2s1,8.3,0.4,-12.0
COc1ccc(Cc2nnc(NC(=O)c3ccco3)s2)cc1OC,·,·,12.6
O=C1N=C(c2ccccc2)S/C1=C\c1cccs1,46.0*,37.9,5.0
COc1cc2[nH]c(=S)n(C3CCCC3)c(=O)c2cc1OC,·,·,32.3*
CC(C)(Oc1ccc(Cl)cc1)C(=O)NCc1ccco1,·,·,28.6
c1ccc(N(c2ccccc2)c2nc(N3CCCC3)nc(-n3ccnc3)n2)cc1,·,·,-10.0
O=CNc1ccc(S(=O)(=O)NCc2ccccc2)cc1,21.5,-4.3,14.8
